Experimental data as given in ChEMBL document CHEMBL1148224, “The synthesis and structure-activity relationships of 3-amino-4-benzylquinolin-2-ones; discovery of novel KCNQ2 channel openers” (Bioorg Med Chem Lett, 2004).

Legend:
[1] = target: Potassium voltage-gated channel subfamily KQT member 2 (Mus musculus) (UniProt Q9Z351); test: Increased outward current at -40 mV mediated by mouse KCNQ2 channel expressed in Xenopus laevis oocytes at 20 uM; format: functional, cell-based; conditions: Oocyte
In short: (§1)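 Mouse KCNQ2 (mKCNQ2) currents recorded from Xenopus oocytes by two-electrode voltage clamp. Holding potential -90 mV, with about 5 s steps in +10 mV increments up to +40 mV. Records digitized at 5 kHz. Each compound applied at a single concentration (1, 5 or 20 µM) in at least 3 oocytes. Value is the mean percent change in current relative to the drug-free control (100%).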

[2] = target: Potassium voltage-gated channel subfamily KQT member 2 (Mus musculus) (UniProt Q9Z351); test: Increased outward current at -40 mV mediated by mouse KCNQ2 channel expressed in Xenopus laevis oocytes at 1 uM; format: functional, cell-based; conditions: Oocyte; in short: as §1
[3] = target: Potassium voltage-gated channel subfamily KQT member 2 (Mus musculus) (UniProt Q9Z351); test: Increased outward current at -40 mV mediated by mouse KCNQ2 channel expressed in Xenopus laevis oocytes at 100 nM; format: functional, cell-based; conditions: Oocyte
[4] = target: Potassium voltage-gated channel subfamily KQT member 2 (Mus musculus, UniProt Q9Z351); test: Increased outward current at -40 mV mediated by mouse KCNQ2 channel expressed in Xenopus laevis oocytes; format: functional, cell-based, Oocyte
[5] = target: Potassium voltage-gated channel subfamily KQT member 2 (Mus musculus) (UniProt Q9Z351); test: Increased outward current at -40 mV mediated by mouse KCNQ2 channel expressed in Xenopus laevis oocytes at 20 uM; Insoluble; format: functional, cell-based; conditions: Oocyte; in short: as §1
[6] = target: Potassium voltage-gated channel subfamily KQT member 2 (Mus musculus) (UniProt Q9Z351); test: Increased outward current at -40 mV mediated by mouse KCNQ2 channel expressed in Xenopus laevis oocytes at 5 uM; Insoluble; format: functional, cell-based; conditions: Oocyte; in short: as §1

Chain of Potassium voltage-gated channel subfamily KQT member 2 (Mus musculus) (Q9Z351 whole entry): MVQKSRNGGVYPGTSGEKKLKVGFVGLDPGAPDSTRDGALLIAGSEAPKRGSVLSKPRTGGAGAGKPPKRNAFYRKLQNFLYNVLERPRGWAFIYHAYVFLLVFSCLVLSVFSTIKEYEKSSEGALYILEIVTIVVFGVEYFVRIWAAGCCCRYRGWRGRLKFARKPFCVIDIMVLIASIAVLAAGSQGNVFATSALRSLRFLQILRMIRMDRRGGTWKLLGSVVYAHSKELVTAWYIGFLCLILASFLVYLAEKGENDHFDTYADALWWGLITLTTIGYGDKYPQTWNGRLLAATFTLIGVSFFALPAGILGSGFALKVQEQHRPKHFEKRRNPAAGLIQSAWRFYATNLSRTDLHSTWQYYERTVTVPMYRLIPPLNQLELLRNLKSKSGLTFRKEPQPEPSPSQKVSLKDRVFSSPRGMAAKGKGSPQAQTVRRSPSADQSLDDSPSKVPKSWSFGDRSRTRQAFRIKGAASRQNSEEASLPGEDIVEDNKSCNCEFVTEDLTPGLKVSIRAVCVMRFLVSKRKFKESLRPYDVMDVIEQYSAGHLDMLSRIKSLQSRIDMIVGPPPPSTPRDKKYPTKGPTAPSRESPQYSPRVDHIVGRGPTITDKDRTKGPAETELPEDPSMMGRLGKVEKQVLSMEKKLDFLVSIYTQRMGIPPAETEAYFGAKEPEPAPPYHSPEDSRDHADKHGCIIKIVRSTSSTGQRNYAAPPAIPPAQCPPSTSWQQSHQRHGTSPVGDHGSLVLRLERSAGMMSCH
Chain of Potassium voltage-gated channel subfamily KQT member 2 (Q9Z351 whole entry): as above

Structure (SMILES)	Increase [1] [%]	also measured
O=S(=O)(Nc1c(O)nc2cc(C(F)(F)F)ccc2c1Cc1cccc(Cl)c1)C(F)(F)F	220	–
O=S(=O)(Nc1c(O)nc2ccc(C(F)(F)F)cc2c1Cc1cc(Cl)ccc1O)C(F)(F)F	284	Increase [2]: 217%; Increase [3]: 143%
O=S(=O)(Nc1c(O)nc2cc(C(F)(F)F)ccc2c1Cc1cc(Cl)ccc1O)C(F)(F)F	271	Increase [2]: 190%
Nc1c(O)nc2ccc(C(F)(F)F)cc2c1Cc1cc(Cl)ccc1O	122	–
O=c1[nH]c2ccc(C(F)(F)F)cc2c(Cc2cc(Cl)ccc2O)c1NS(=O)(=O)C(F)(F)F	–	EC50 [4]: 663 nM
CCOC(=O)Nc1ccc(NCc2ccc(F)cc2)cc1N	269	–
O=S(=O)(Nc1c(O)nc2cc(C(F)(F)F)ccc2c1Cc1ccccc1)C(F)(F)F	223	–
O=S(=O)(Nc1c(O)nc2cc(C(F)(F)F)ccc2c1Cc1ccccc1O)C(F)(F)F	277	–
Nc1c(O)nc2cc(C(F)(F)F)ccc2c1Cc1cc(Cl)ccc1O	–	Increase [2]: 89%; Increase [5]: Insoluble; Increase [6]: Insoluble
O=S(=O)(Nc1c(O)nc2ccccc2c1Cc1ccccc1)C(F)(F)F	131	–
COc1ccccc1Cc1c(NS(=O)(=O)C(F)(F)F)c(O)nc2cc(C(F)(F)F)ccc12	254	–
COc1ccc(Cl)cc1Cc1c(NS(=O)(=O)C(F)(F)F)c(O)nc2ccc(C(F)(F)F)cc12	231	–
Nc1c(O)nc2ccccc2c1Cc1ccccc1	103	–
